Test results reported in ChEMBL document CHEMBL1131634, “Axially chiral N-benzyl-N,7-dimethyl-5-phenyl-1, 7-naphthyridine-6-carboxamide derivatives as tachykinin NK1 receptor antagonists: determination of the absolute stereochemical requirements” (J Med Chem, 1998).

Legend:
Cavia porcellus [1] = assay: In vivo inhibition of capsaicin-induced plasma extravasation in guinea pig trachea on peroral administration; assay type: functional; conditions: po
Summary of the method: (§1)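 Guinea pigs received compound iv or po before capsaicin challenge, and tracheal plasma extravasation was measured. ID50 was derived from 5–8 animals per dose and reported with 95% confidence limits.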

Substance-P receptor = Substance-P receptor (Homo sapiens, UniProt P25103); assay: Binding affinity at Tachykinin receptor 1 by measuring its ability to inhibit [125I]BH-SP binding in human IM-9 cells (Lymphoblast cells).; assay type: cell-based
Cavia porcellus [2] = assay: In vivo inhibition of capsaicin-induced plasma extravasation in guinea pig trachea on intravenous administration.; assay type: functional; summary of the method: as §1
Cavia porcellus [3] = assay: In vivo inhibition (percentage) of capsaicin-induced plasma extravasation in guinea pig trachea on intravenous administration at 1.0 mg/kg; assay type: functional
Summary of the method: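 Guinea pigs were given a single iv dose of 1.0 mg/kg. Capsaicin-induced tracheal plasma extravasation was then measured, with percent inhibition reported (n = 5 or 6).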

Chain of Substance-P receptor (P25103 whole entry): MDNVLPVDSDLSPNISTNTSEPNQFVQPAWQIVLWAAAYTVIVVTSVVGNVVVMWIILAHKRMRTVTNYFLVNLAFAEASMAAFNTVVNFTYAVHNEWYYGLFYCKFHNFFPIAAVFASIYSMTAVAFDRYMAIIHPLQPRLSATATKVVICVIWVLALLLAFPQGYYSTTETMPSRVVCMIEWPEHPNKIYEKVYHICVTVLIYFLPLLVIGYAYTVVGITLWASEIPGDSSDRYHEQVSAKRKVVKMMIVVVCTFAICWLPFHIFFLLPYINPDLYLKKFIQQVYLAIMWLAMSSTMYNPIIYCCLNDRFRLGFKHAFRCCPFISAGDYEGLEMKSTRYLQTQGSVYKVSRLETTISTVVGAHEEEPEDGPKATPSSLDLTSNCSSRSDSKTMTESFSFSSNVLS

SMILES	IC50 (Substance-P receptor) [nM]	ED50 (Cavia porcellus [1]) [mg/kg]	ED50 (Cavia porcellus [2]) [mg/kg]	inhibition in vivo at 1 mg/kg (Cavia porcellus [3]) [%]
Cc1ccc(-c2c(C(=O)N(C)Cc3cc(C(F)(F)F)cc(C(F)(F)F)c3)n(C)c(=O)c3ncccc23)cc1 [7-METHYL-8-OXO-5-P-TOLYL-7,8-DIHYDRO-[1,7]NAPHTHYRIDINE-6-CARBOXYLIC ACID (3,5-BIS-TRIFLUOROMETHYL-BENZYL)-METHYL-AMIDE (STRUCTURAL MIX)]	–	0.11	–	–
Cc1ccc(-c2c(C(=O)N(C)[C@H](C)c3cc(C(F)(F)F)cc(C(F)(F)F)c3)n(C)c(=O)c3ncccc23)cc1 (stereo in doubt; 3b-B) [7-METHYL-8-OXO-5-P-TOLYL-7,8-DIHYDRO-[1,7]NAPHTHYRIDINE-6-CARBOXYLIC ACID (S)-[(R)-1-(3,5-BIS-TRIFLUOROMETHYL-PHENYL)-ETHYL]-METHYL-AMIDE (ENANTIOMERIC MIX)]	620	–	–	6.9

More lines, in order of falling IC50 (Substance-P receptor), values ahead:

IC50 (Substance-P receptor) [nM]	SMILES	ED50 (Cavia porcellus [1]) [mg/kg]	ED50 (Cavia porcellus [2]) [mg/kg]	inhibition in vivo at 1 mg/kg (Cavia porcellus [3]) [%]
130	Cc1ccc(-c2c(C(=O)N(C)[C@H](C)c3ccccc3)n(C)c(=O)c3ncccc23)cc1	–	–	–
44	Cc1ccc(-c2c(C(=O)N(C)[C@@H](C)c3cc(C(F)(F)F)cc(C(F)(F)F)c3)n(C)c(=O)c3ncccc23)cc1 (stereo in doubt; 3a-B) [7-METHYL-8-OXO-5-P-TOLYL-7,8-DIHYDRO-[1,7]NAPHTHYRIDINE-6-CARBOXYLIC ACID (S)-[(S)-1-(3,5-BIS-TRIFLUOROMETHYL-PHENYL)-ETHYL]-METHYL-AMIDE (ENANTIOMERIC MIX)]	–	–	61.8
19	Cc1ccc(-c2c(C(=O)N(C)[C@H](C)c3cc(C(F)(F)F)cc(C(F)(F)F)c3)n(C)c(=O)c3ncccc23)cc1 (stereo in doubt; 3b-A) [7-METHYL-8-OXO-5-P-TOLYL-7,8-DIHYDRO-[1,7]NAPHTHYRIDINE-6-CARBOXYLIC ACID (S)-[(R)-1-(3,5-BIS-TRIFLUOROMETHYL-PHENYL)-ETHYL]-METHYL-AMIDE (ENANTIOMERIC MIX)]	–	0.412	–
0.8	Cc1ccc(-c2c(C(=O)N(C)[C@@H](C)c3cc(C(F)(F)F)cc(C(F)(F)F)c3)n(C)c(=O)c3ncccc23)cc1 (stereo in doubt; 3a-A) [7-METHYL-8-OXO-5-P-TOLYL-7,8-DIHYDRO-[1,7]NAPHTHYRIDINE-6-CARBOXYLIC ACID (S)-[(S)-1-(3,5-BIS-TRIFLUOROMETHYL-PHENYL)-ETHYL]-METHYL-AMIDE (ENANTIOMERIC MIX)]	0.0677	0.0093	–
